p-CIP stab down: compounds decreasing mouse p/CIP protein stability; Q05BA5; F442A p/CIP-EGFP cells, EGFP fluorescence, 16 h; decrease of EGFP signal, % at 10 µM; actives 0.01% (n = 290,000);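 active = EGFP signal decrease of at least 30% at 10 µM or well 3 SD below plate mean, unless failing retest; inactive = the rest, including hits failing retest or dose response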
RAM network inh: inhibitors of the yeast RAM network | actives 1.8% (n = 190,000) | S. cerevisiae dse1pr::URA3 reporter, 5-FOA growth OD615, 2 d; analog-sensitive cbk1-as2 kinase mutant strain | inhibition, % at 50 µM;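 active = inhibition above a set limit, 3 SD over mean compound inhibition, cut at about 8.4% in these data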;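 note: 0% = DMSO-only wells with no growth and 100% = 10 µM 1-NA-PP1 full growth; inhibition rescues growth on 5-FOA so higher OD means more RAM inhibition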
Dynein transport: blocks dynein driven cargo transport along microtubules; z-score, hits read low; actives 0.47% (n = 220,000); 3617.4 mouse cells, GR-EGFP nuclear translocation imaging; test concentration mostly 20 µM; stimulated with dexamethasone, 1 µM; active compounds read low;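 active = plate z-score of nuclear minus cytoplasmic receptor signal below a set negative limit, without overly bright fluorescence or cell loss, cut at about -3.5 in these data, passing the limit was not always enough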;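 note: z-score of nuclear minus cytoplasmic ring GR-EGFP intensity difference per well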
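Buffer or medium: tet-free, stripped-serum medium; Also added: dexamethasone, 1.0 µM final; Technique: high-content fluorescence imaging after fixation; Times: 48 h induction, 1 h compound, 30 min dex at 37 °C; Read-out: per-cell GR-EGFP intensity, nucleus versus surrounding cytoplasmic ring, well-averaged.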
p47phox inh: p47phox (human) inhibition | P14598 | p47phox/p22phox peptide binding, fluorescence polarization, 2 h | inhibition, % at 24.7 µM | actives 0.53% (n = 220,000) | AID 1274;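 active = inhibition above about 30%, limit read from the data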;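 note: 0% = p47phox with labelled peptide and 100% = labelled peptide alone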
Target sequence (P14598 whole entry, looked up): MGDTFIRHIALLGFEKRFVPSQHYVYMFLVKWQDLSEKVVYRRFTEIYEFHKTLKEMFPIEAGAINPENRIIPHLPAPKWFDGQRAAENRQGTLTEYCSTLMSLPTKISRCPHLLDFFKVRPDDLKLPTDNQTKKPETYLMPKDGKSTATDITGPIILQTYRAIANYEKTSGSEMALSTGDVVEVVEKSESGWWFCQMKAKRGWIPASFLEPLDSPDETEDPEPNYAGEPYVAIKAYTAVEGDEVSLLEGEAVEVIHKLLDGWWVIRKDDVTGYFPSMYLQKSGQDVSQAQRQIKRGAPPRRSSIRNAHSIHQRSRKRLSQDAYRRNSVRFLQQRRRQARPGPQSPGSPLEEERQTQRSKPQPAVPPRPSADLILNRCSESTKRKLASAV
RAM efflux-def: restores 5-FOA growth of efflux-deficient yeast; shares compounds with RAM network inh; S. cerevisiae efflux-deficient reporter strain, 5-FOA growth OD615, 2 days; max inhibition, %; 1,200 tested, under 10 active; call rule not given here;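 note: plate controls were vehicle for no effect and reference inhibitor for full effect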
* = called active by the depositor; . = no result given. In the library only some 1.9% were active in any assay of this set; here they are far more common.

SMILES | p-CIP stab down | RAM network inh | Dynein transport | p47phox inh | RAM efflux-def
O=C(CSc1cccc(C(F)(F)F)c1)Nc1cc(S(=O)(=O)N2CCCC2)ccc1Cl | -4.4 | 15.5* | 0.12 | -60.3 | 1.2
C=CCN1C(=O)C(Cc2ccc(C)cc2)S/C1=N/N=C/c1ccco1 (stereo not drawn) | -13.6 | 14.1* | -0.63 | -21.7 | 1.6
CCOC(=O)CCCSc1nnc(CCCCCN2C(=O)c3cccc4cccc(c34)C2=O)o1 | -11.4 | 13.9* | -0.775 | 3.9 | 3.1
COc1ccc(C(O)C(CN2CCOCC2)c2ccccc2)cc1F (stereo not drawn) | 2.3 | 1.9 | 3.42 | -2.7 | .
O=C(COC(=O)c1ccc(CSc2ccc(Cl)cc2)cc1)Nc1ccccc1 | -14.2 | 11.5* | -0.146 | 3.6 | 2.1
O=C(Cn1ncc(N2CCCC2)c(Cl)c1=O)c1ccc(Cl)cc1 | 0.7 | -0.5 | -0.693 | -3.3 | .
Cc1ccc(NC(=O)CCSc2nnnn2-c2ccc3c(c2)OCO3)cc1C | -12.7 | 11.6* | -0.802 | -5.6 | 2.4
CC(C)(C)c1ccc(C(=O)C2CCCN(C(=O)CCn3cncn3)C2)cc1 (stereo not drawn) | -3.6 | . | . | . | .
CCN1CCN(c2ccc(NC(=O)c3ccc4c(c3)[nH]c(=O)n4Cc3ccc(OC)cc3)cc2)CC1 | -11.5 | 2.4 | -0.789 | -2.7 | .
S=C(NCC1CCCCC1)Nc1ccc(Oc2ccccc2)cc1 | 3.5 | 14.8* | -0.521 | -69.8 | 1.9
O=S(=O)(NCCc1csc(-c2ccc(C(F)(F)F)cc2)n1)c1ccc2c(c1)OCCO2 | 7.5 | 11.8* | -0.361 | -19.5 | 2.3
Brc1ccc(-c2csc(N3CCc4ccccc4C3)n2)cc1 | 6.6 | 15.1* | 0.293 | -11.9 | 4.7
O=C(Cn1nc(Cl)nc1Cl)c1ccc([N+](=O)[O-])cc1 | -1.0 | . | . | . | .
Cc1ccc(C(c2nnnn2C2CCCC2)N2CCc3ccccc32)cc1 (stereo not drawn) | 2.4 | 12.3* | 0.0123 | -39.5 | 3.7
CCOC(=O)c1c(NC(=O)CSc2nnc(-c3ccccc3)o2)sc(C(C)=O)c1C | -26.8 | 2.5 | -0.526 | -78.7 | .
Cc1nc(C)c(NC(=O)N2CCc3ccccc32)cc1NC(=O)N1CCc2ccccc21 | -3.7 | 12.0* | 0.0488 | -15.3 | 3.1
O=C(COC(=O)c1ccccc1Nc1ccc(SC(F)F)cc1)NC1CC1 | -1.7 | 12.5* | -0.218 | -9.3 | 2.4
O=C(COC(=O)c1ccccc1C(=O)c1ccccc1)Nc1ccc(SC(F)F)cc1 | -17.2 | 13.2* | -0.707 | -6.8 | 3.2
CC(C)(C)C(=O)/C=c1\[nH]c(=O)/c(=C\c2ccc(F)cc2)s1 | 1.4 | 1.6 | -0.0489 | -12.6 | .
CC1=C(C(=O)OCc2ccccc2)C(c2ccc(C(C)(C)C)cc2)NC(=O)N1CCCCCC(=O)O (stereo not drawn) | -7.2 | 17.8* | -0.045 | -4.2 | 6.2
O/N=C/c1cc(Br)ccc1OCc1cccc(F)c1 | 2.9 | 12.2* | -0.346 | -15.1 | 1.9
Cc1cccc(C(=O)Nc2cccc(OC(=O)c3cccc(C)c3)c2)c1 | -5.7 | 13.8* | 0.284 | -2.1 | 5.3
COc1ccc(-n2nc(C(=O)NCC(=O)N3CCCC3)c3ccccc3c2=O)cc1Cl | 4.4 | . | . | . | .
Cc1ccc2[nH]c(=O)cc(C(=O)OCC(=O)c3ccccc3)c2c1 | -6.1 | 15.3* | 1.61 | -2.5 | 1.1
O=C(Nc1ccccc1)C1=C[C@@H](C2CCCCC2)C[C@@H](OCCCCO)O1 | 2.8 | 4.7 | -1.24 | . | .
SMILES | p-CIP stab down | RAM network inh | Dynein transport | p47phox inh | RAM efflux-def
N#C/C(C(N)=O)=C1/SC=C(c2ccccc2)N1c1ccccc1 | -7.3 | . | -0.914 | -1.8 | .
Cc1ccc(SCC(=O)Nc2cccc(C(=O)NC(C)(C)C)c2)cc1 | 3.8 | 0.4 | -0.323 | 3.0 | .
CCCc1cc(C(=O)OC)c(NC(=O)c2cc(C)on2)s1 | 15.5 | 12.2* | -0.468 | -2.6 | 1.5
O=C(Nc1ccccc1)C1=C[C@@H](C2CCCCC2)C[C@@H](OCc2ccc(CO)cc2)O1 | -8.0 | 11.9* | -0.746 | -10.4 | 5.5
O=C(NCCn1cc(SCc2ccc(F)cc2)c2ccccc21)c1ccccc1F | 2.0 | 13.3* | 0.264 | -4.3 | 4.1
Cn1cnc(S(=O)(=O)Nc2ccc(Cl)c(C(F)(F)F)c2)c1 | -5.6 | . | . | . | .
Cc1ccc(CN2CCSCC2)cc1 | -4.5 | . | . | . | .
Cn1cccc1/C=N/NC(=O)c1ccco1 | -5.3 | 1.3 | -0.0316 | -12.7 | .
CCCC(=O)Oc1c(S(=O)(=O)c2ccc(C)cc2)c(C)nn1C(C)(C)C | -10.0 | 11.8* | -0.0973 | 0.8 | 2.0
CC(=O)c1sc(NS(=O)(=O)c2ccc(C)cc2)nc1-c1ccccc1 | -9.9 | . | . | . | .
COCCCN1CC(=O)N2C(c3cccc(OC)c3OC)c3[nH]c4ccccc4c3C[C@H]2C1=O (stereo partly drawn) | -0.4 | . | . | . | .
Cc1ccccc1N1Cc2ccccc2C1 | -2.2 | 1.1 | -0.287 | -4.4 | .
COc1ccc(/C=C2\SC(=S)N(C(Cc3ccccc3)C(=O)O)C2=O)cc1 (stereo not drawn) | 7.0 | 34.0* | 1.38 | -4.3 | 3.7
Cc1ccc(NS(=O)(=O)c2c(C(=O)N3CCCCCC3)c(C)n(C)c2C)c(C)c1 | -0.8 | . | . | . | .
Cc1ccc(CNC(=O)c2ccc(OCC(C)C)cc2)n1C | -0.5 | . | . | . | .
CCCCn1c(-c2cccs2)nc2nc3ccccc3nc21 | -12.5 | 12.3* | 2.08 | -30.7 | 4.3
CCCCc1cc(=O)oc2cc(C)cc(OCC(=O)NCC3CCC(C(=O)O)CC3)c12 (stereo not drawn) | -0.6 | . | . | . | .
CCCN(CC1CC1)C(=O)CSc1ncnc2sc(C)c(C)c12 | 8.0 | 13.8* | -0.0541 | -6.1 | 2.4
CCOC(=O)c1c(S(=O)(=O)N2CCN(c3ccc(C(C)=O)cc3)CC2)c(C)n(C)c1C | 0.8 | . | . | . | .
CCOc1ccc(/C=C2/SC(=S)N(C(C(=O)O)c3ccccc3)C2=O)cc1OCC (stereo not drawn) | 5.0 | 12.7* | 0.174 | -20.1 | 2.3
Cc1cc(C)c(S(=O)(=O)Nc2ccc3c(c2)CCC3)c(C)c1 | -14.5 | 12.8* | 0.89 | 8.4 | 2.9
CC(=O)Nc1ccc(S(=O)(=O)NC2(C(F)(F)F)NC(=O)N(c3ccc(C)cc3)C2=O)cc1 (stereo not drawn) | -4.7 | . | . | . | .
Cc1cc(Br)ccc1N=C1NC(=O)CS1 | -9.5 | . | . | . | .
COc1ccc(CCC(=O)Nc2ccc(S(=O)(=O)Nc3nccc(C)n3)cc2)cc1 | -3.9 | . | . | . | .
COC(=O)[C@@H]1CC[C@H](C)[C@@H](c2ccc(C)cc2)N1C(=O)c1ccc(/C=N/OC[C@@H](O)COCc2ccco2)cc1 | -12.5 | 14.9* | 0.0142 | -2.3 | 1.6
CCOC(=O)c1c(C)[nH]c(N=Nc2ccccc2C)c1C | -5.5 | 19.6* | -0.756 | -15.9 | 4.8
CCOC(=O)CCCCCN1C(=O)c2cccc3cccc(c23)C1=O | -6.2 | . | . | . | .
O=C(/C=C/c1ccc(-c2ccccc2[N+](=O)[O-])o1)c1ccc(Br)cc1 | -9.7 | 11.9* | -0.7 | -14.2 | 2.5

Assay outcomes: PubChem BioAssay, several laboratories
